We go through 13 compounds from ChEMBL document CHEMBL3045047, “Phytochemistry and nematicidal activity of the essential oils from 8 Greek Lamiaceae aromatic plants and 13 terpene components” (J Agric Food Chem, 2010).

Holding throughout (type): functional, organism-based
For experiment [1], the system named is Meloidogyne incognita. The experiment can be described thus: Nematicidal activity against Meloidogyne incognita J2 (root-knot nematode) larvae immersed in compound solution for 48 hr assessed as reduction in larval motility. The procedure, abridged:
(§1)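 J2 hatched at 28 °C in modified Baermann funnels from eggs extracted from roots with sodium hypochlorite. Ethanol stocks were diluted in water with Tween-20 (final ethanol ≤1%, Tween-20 ≤0.3% v/v), with water and solvent controls. Fifteen J2 per well, covered, dark, 28 °C. Motile/immotile scored microscopically. Control-corrected (Schneider-Orelli), six replicates, run twice. EC50 from log-logistic regression.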

The subject of experiment [2] is Meloidogyne incognita. The experiment is described as follows: Nematicidal activity against Meloidogyne incognita J2 (root-knot nematode) larvae immersed in compound solution for 24 hr assessed as reduction in larval motility. The procedure, abridged:
as §1

Experiment [3] relates to Meloidogyne incognita. The experiment can be described thus: Nematicidal activity against Meloidogyne incognita J2 (root-knot nematode) larvae immersed in compound solution for 96 hr assessed as reduction in larval motility. The procedure, abridged: as §1
Another experiment has as its system Meloidogyne javanica. The experiment can be described thus: Nematicidal activity against Meloidogyne javanica J2 (root-knot nematode) larvae immersed in compound solution for 48 hr assessed as reduction in larval motility.

≈ marks a conversion by molar mass, not a printed value.

As to `C/C=C/c1ccc(OC)cc1` [ANETHOLE], the EC50 stood at 140 µg/mL (≈ 945 µM) with Meloidogyne incognita [1], 170 µg/mL (≈ 1150 µM) in the experiment on Meloidogyne incognita [2] and 124 µg/mL (≈ 837 µM) in the experiment with Meloidogyne incognita [3].

In the case of `C=C1CC/C=C(\C)CC[C@@H]2[C@@H]1CC2(C)C` [BETA-CARYOPHYLLENE], the results for the EC50 in the experiment with Meloidogyne incognita [1], with Meloidogyne incognita [2] and in the experiment on Meloidogyne incognita [3] were 433 µg/mL (≈ 2120 µM), greater than 1800 µg/mL and 307 µg/mL (≈ 1500 µM), respectively.

As for `Cc1ccc(C(C)C)cc1O` [CARVACROL], the EC50 came out at 176 µg/mL (≈ 1170 µM) with Meloidogyne incognita [1], 264 µg/mL (≈ 1760 µM) in the experiment with Meloidogyne incognita [2], 117 µg/mL (≈ 779 µM) with Meloidogyne incognita [3] and 0.128 uL/ml in the experiment with Meloidogyne javanica.

Take `C=C(C)[C@H]1CC=C(C)CC1` [D-LIMONENE]: the EC50 with Meloidogyne incognita [1], in the experiment with Meloidogyne incognita [2] and with Meloidogyne incognita [3] was greater than 1680 µg/mL throughout.

On to `CC12CCC(CC1)C(C)(C)O2` [EUCALYPTOL], for which the values for the EC50 with Meloidogyne incognita [1], in the experiment with Meloidogyne incognita [2] and in the experiment on Meloidogyne incognita [3] were greater than 1840 µg/mL, greater than 1840 µg/mL and 1600 µg/mL (≈ 10400 µM), respectively.

In the case of `C=CCc1ccc(O)c(OC)c1` [EUGENOL], the figures for the EC50 in the experiment with Meloidogyne incognita [1], in the experiment on Meloidogyne incognita [2] and in the experiment on Meloidogyne incognita [3] were 192 µg/mL (≈ 1170 µM), 256 µg/mL (≈ 1560 µM) and less than 133 µg/mL, respectively.

As to `CC(C)=CCC/C(C)=C/CO` [GERANIOL], the EC50 with Meloidogyne incognita [1] came to 158 µg/mL (≈ 1020 µM); in the experiment on Meloidogyne incognita [2] it was 237 µg/mL (≈ 1540 µM); in the experiment with Meloidogyne incognita [3], 105 µg/mL (≈ 681 µM).

For the compound `C=C(C)[C@@H]1CC=C(C)C(=O)C1` [L-CARVONE], the values for the EC50 in the experiment on Meloidogyne incognita [1], with Meloidogyne incognita [2] and in the experiment on Meloidogyne incognita [3] were less than 120 µg/mL, 115 µg/mL (≈ 766 µM) and less than 120 µg/mL, respectively.

`C=CC(C)(O)CCC=C(C)C` (stereo unspecified) [LINALOOL]: the EC50 with Meloidogyne incognita [1] was 707 µg/mL (≈ 4580 µM); with Meloidogyne incognita [2] it was 862 µg/mL (≈ 5590 µM); with Meloidogyne incognita [3], 284 µg/mL (≈ 1840 µM).

`Cc1ccc(C(C)C)cc1` [P-CYMENE]: the EC50 in the experiment with Meloidogyne incognita [1], in the experiment on Meloidogyne incognita [2] and in the experiment on Meloidogyne incognita [3] was greater than 1720 µg/mL each time.

For the compound `CC(C)=C1CC[C@@H](C)CC1=O` [PULEGONE], the EC50 in the experiment on Meloidogyne incognita [1] was less than 117 µg/mL; in the experiment with Meloidogyne incognita [2], 150 µg/mL (≈ 985 µM); with Meloidogyne incognita [3] it was less than 117 µg/mL; with Meloidogyne javanica, 0.205 uL/ml.

`CC1=CCC(O)(C(C)C)CC1` (stereo unspecified) [TERPINEOL]: the EC50 in the experiment on Meloidogyne incognita [1] was 290 µg/mL (≈ 1880 µM); in the experiment on Meloidogyne incognita [2], 392 µg/mL (≈ 2540 µM); with Meloidogyne incognita [3], 168 µg/mL (≈ 1090 µM).

As for `Cc1ccc(C(C)C)c(O)c1` [THYMOL], the EC50 in the experiment on Meloidogyne incognita [1] was 280 µg/mL (≈ 1860 µM); with Meloidogyne incognita [2] it was 390 µg/mL (≈ 2600 µM); in the experiment with Meloidogyne incognita [3], 160 µg/mL (≈ 1070 µM).
